Measured values of several laboratories.
Compare with care: the assays were run in different laboratories.

CO[C@@H]1[C@H](OC(=O)N2CC(CCN3CCOCC3)C2)CC[C@]2(CO2)[C@H]1[C@@]1(C)O[C@@H]1CC=C(C)C has a Tmax of 0.25 h (human; plasma; subcutaneous; 1.2 mg; single dose, healthy volunteers).
The Tmax of COC(=O)N[C@@H](C)CNc1nccc(-c2cn(C(C)C)nc2-c2cc(Cl)cc(NS(C)(=O)=O)c2F)n1 is reported as about 1.5 h (human; plasma; oral; 50 mg; single dose).
The Tmax of CS(=O)(=O)CCC#N is reported as 1.5 h (human; plasma; oral; 300 mg; single dose, fasted).
CCO[C@H]1CCN(Cc2c(OC)cc(C)c3[nH]ccc23)[C@H](c2ccc(C(=O)O)cc2)C1 has a Tmax of 2 h (human; plasma; oral; 200 mg; multiple doses, twice daily, patients).
With CC(C)(Sc1ccncc1-c1ccc(C#N)c2ccccc12)C(=O)O the Tmax was 0.63 h (male human; plasma; oral; 5 mg; single dose, fasted, healthy volunteers).
C[C@@]1(c2cc(NC(=O)c3ccc(C#N)cn3)ccc2F)C=CSC(N)=N1 has a Tmax of 1.5 h (human; plasma; oral; 150 mg; single dose).
CC(C)[C@H](N)C(=O)NCCCS(=O)(=O)O gave a Tmax of 0.5 h (human; plasma; oral; 171 mg; multiple doses, twice daily, fasted).
The Tmax of COc1cc(N2CCC(N3CCN(C)CC3)CC2)ccc1Nc1ncnc(Nc2ccccc2S(=O)(=O)C(C)C)n1 is reported as 2.48 h (human; plasma; oral; 25 mg; multiple doses, patients).
CC(C)[C@](O)(c1ccc2cc(OC(F)F)c(OC(F)F)cc2c1)c1c[nH]nn1 has a Tmax of 1.9 h (female human; plasma; oral; 450 mg; single dose).
The Tmax of COc1ccc([C@@H]2CN(C(=O)[C@@H](O)CO)C[C@@]2(C)[C@@H](C)O)cc1OC1CN(c2ccc(C)cn2)C1 is reported as 1 h (human; plasma; oral; 1.5 mg; single dose, healthy volunteers).
The Tmax of Cn1cc(-c2ccc(S(=O)(=O)[C@@H]3C[C@@H](C(=O)NC4(C#N)CC4)N(C(=O)C4(C(F)(F)F)CC4)C3)c(C(F)(F)F)c2)cn1 is reported as 4.5 h (human; plasma; oral; 10 mg; single dose, fasted, healthy volunteers).
c1cnc2ccc(Nc3nc(NC4CC4)c4nc[nH]c4n3)cc2c1 has a Tmax of 6.5 h (human; plasma; oral; 400 mg/m²; patients).
With C[C@@H](Nc1cc(F)cc(F)c1)c1cc(C(=O)N(C)C)cc2c(=O)cc(N3CCOCC3)oc12 the Tmax was 1.75 h (human; plasma; oral; 240 mg; single dose, patients).
The Tmax of FC(F)(F)c1ccc(CNc2ccc(Cc3c[nH]c4ncc(Cl)cc34)cn2)cn1 is reported as 2.5 h (human; plasma; oral; 600 mg; single dose).
CCc1nc(C(N)=O)c(Nc2ccc(N3CCC(N4CCN(C)CC4)CC3)c(OC)c2)nc1NC1CCOCC1 gave a Tmax of 5.92 h (human; plasma; oral; 200 mg; multiple doses, patients).
NS(=O)(=O)NCCNc1nonc1C(=NO)Nc1ccc(F)c(Br)c1 has a Tmax of 2 h (human; plasma; oral; 100 mg; multiple doses, twice daily, steady state, patients).
CC(C)n1cc(C#N)c2cc(-n3cc(C(=O)O)cn3)ccc21 gave a Tmax of 4 h (human; plasma; oral; 800 mg; multiple doses, once daily, steady state).
With CC(C)(O)c1ccccc1-c1ccc2[nH]c(/C=C/c3ccc(C(F)(F)F)cc3)nc2c1 the Tmax was 3.98 h (male human; plasma; oral; 60 mg; single dose, fasted).
Oc1cc(O)c2c(c1)O[C@@H](c1ccc(O)c(O)c1)[C@@H](O)C2 has a Tmax of 1 h (human; plasma; oral; 30 mg; single dose).
C=CC(=O)N1CCC(Oc2cc3c(Nc4ccc(Cl)c(Cl)c4F)ncnc3cc2OC)CC1 gave a Tmax of 1.26 h (human; plasma; oral; 16 mg; single dose, fasted).
Cc1nc(NC(=O)N2CCC[C@H]2C(N)=O)sc1-c1ccnc(C(C)(C)C(F)(F)F)c1 gave a Tmax of 2.46 h (human; plasma; oral; 180 mg; patients).
For C=CC(=O)N(C)CCOc1c(N)ncnc1-c1cc(F)cc(NC(=O)c2ccc(C3CC3)cc2F)c1C, the Tmax was 0.5 h (human; blood; oral; 1.5 mg; single dose, healthy volunteers).
With Cc1nc(-c2cn3c(n2)-c2ccc(-c4cnn(C(C)(C)C(N)=O)c4)cc2OCC3)n(C(C)C)n1 the Tmax was 3.97 h (human; plasma; oral; 2 mg; patients).
With Nc1cc(C(F)(F)F)c(-c2cc(N3CCOCC3)nc(N3CCOCC3)n2)cn1 the Tmax was 1.02 h (human; plasma; oral; 50 mg/day; patients).
O=C(Nc1c(Cl)cncc1Cl)c1ccc(OC(F)F)c(OCC2CC2)c1 gave a Tmax of 0.75 h (human; plasma; oral; 0.375 mg; multiple doses, once daily).
CO[C@H]1/C=C\C=C(/C)C(=O)NC2=CC(=O)C(NCCN(C)C)=C(C[C@@H](C)C[C@H](OC)[C@H](O)[C@@H](C)/C=C(\C)[C@@H]1OC(N)=O)C2=O has a Tmax of 1 h (human; plasma; intravenous; 12 mg/m²; patients, infusion).
The Tmax of CCc1nc2c(C)cc(N3CCN(CC(=O)N4CC(O)C4)CC3)cn2c1N(C)c1nc(-c2ccc(F)cc2)c(C#N)s1 is reported as 1 h (human; plasma; oral; 150 mg; fed, healthy volunteers).
The Tmax of C#C[C@]1(COP(=O)(O)OP(=O)(O)OP(=O)(O)O)O[C@@H](n2cnc3c(N)nc(F)nc32)C[C@@H]1O is reported as 24 h (human; plasma; oral; 100 mg; single dose).
With CC(C)n1nc(-c2ccc3oc(N)nc3c2)c2c(N)ncnc21 the Tmax was 0.97 h (human; plasma; oral; 3 mg; multiple doses, once daily, patients).
CCCOc1ccc([C@H]2CNC(=O)N2c2ccc3[nH]cnc3c2)cc1 has a Tmax of 2 h (human; plasma; oral; 200 mg; single dose, fed, healthy volunteers).
CCOc1ccc(Cc2cc([C@@H]3O[C@H](CO)[C@@H](O)[C@H](O)[C@H]3O)ccc2Cl)cc1 has a Tmax of 0.77 h (human; plasma; oral; 10 mg; multiple doses, steady state).
CC(=O)Oc1ccccc1C(=O)O gave a Tmax of 2.5 h (human; plasma; oral; 650 mg; healthy volunteers).
